Assay results taken from ChEMBL document CHEMBL3588757, “Structure-based design, synthesis and biological testing of piperazine-linked bis-epipodophyllotoxin etoposide analogs” (Bioorg Med Chem, 2015).
The source made the active and inactive calls. The calls are words filed in the database; no cut-off is given here.

How the values were obtained:
[1] = biological target: DNA topoisomerase 2-alpha (Homo sapiens) (UniProt P11388); assay: Inhibition of full-length human recombinant topoisomerase 2-alpha mediated relaxation and cleavage of supercoiled pBR322 plasmid DNA to linear DNA by ethidium bromide staining based gel electrophoresis assay
Chain of DNA topoisomerase 2-alpha (Homo sapiens) (P11388 whole entry): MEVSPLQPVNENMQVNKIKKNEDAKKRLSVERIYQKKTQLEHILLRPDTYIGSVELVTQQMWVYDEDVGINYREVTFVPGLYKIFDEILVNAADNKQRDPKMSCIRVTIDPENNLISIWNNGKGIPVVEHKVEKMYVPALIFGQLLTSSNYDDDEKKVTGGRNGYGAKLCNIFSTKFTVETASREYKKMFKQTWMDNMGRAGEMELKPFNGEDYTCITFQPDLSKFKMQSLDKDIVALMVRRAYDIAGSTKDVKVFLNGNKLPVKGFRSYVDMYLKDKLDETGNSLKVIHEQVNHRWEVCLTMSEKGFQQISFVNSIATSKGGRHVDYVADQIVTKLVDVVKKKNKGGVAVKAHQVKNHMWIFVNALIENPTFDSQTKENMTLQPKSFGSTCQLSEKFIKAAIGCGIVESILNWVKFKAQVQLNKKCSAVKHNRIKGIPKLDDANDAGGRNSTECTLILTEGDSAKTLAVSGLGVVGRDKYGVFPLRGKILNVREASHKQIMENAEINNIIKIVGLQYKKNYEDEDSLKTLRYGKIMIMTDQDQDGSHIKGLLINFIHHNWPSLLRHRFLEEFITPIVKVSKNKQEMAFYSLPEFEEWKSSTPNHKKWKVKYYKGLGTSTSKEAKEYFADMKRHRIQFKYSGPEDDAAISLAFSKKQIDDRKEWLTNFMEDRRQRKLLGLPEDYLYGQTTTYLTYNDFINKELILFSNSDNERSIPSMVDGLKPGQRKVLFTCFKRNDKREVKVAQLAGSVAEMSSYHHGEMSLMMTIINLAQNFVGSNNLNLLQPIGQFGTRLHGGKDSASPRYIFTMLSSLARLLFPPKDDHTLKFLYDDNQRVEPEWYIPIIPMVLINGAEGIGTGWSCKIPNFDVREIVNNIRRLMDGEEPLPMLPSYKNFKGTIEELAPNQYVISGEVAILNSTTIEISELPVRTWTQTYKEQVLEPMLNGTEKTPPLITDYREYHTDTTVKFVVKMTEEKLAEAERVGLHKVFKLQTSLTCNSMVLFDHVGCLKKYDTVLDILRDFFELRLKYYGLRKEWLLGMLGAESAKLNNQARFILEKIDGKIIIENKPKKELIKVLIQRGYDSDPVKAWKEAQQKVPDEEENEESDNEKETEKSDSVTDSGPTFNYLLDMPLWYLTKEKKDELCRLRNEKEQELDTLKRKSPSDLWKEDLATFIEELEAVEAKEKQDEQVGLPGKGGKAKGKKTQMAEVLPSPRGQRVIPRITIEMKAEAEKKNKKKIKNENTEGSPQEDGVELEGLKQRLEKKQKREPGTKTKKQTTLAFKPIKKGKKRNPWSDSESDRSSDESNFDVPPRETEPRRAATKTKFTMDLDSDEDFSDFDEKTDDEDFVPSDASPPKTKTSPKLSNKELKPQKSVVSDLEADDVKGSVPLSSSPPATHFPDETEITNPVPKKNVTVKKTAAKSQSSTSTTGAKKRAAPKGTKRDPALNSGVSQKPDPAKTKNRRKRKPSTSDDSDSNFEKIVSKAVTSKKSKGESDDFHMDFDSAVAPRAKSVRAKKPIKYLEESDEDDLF
Summary of the method: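 Recombinant full-length human topoisomerase IIα with supercoiled pBR322 DNA at 37 °C. Components mixed on ice before drug addition. Complexes trapped with SDS; products run on ethidium bromide gels. Linear DNA identified against a HindIII-linearized marker; repeated on three days.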

[2] = system: SK-MEL-28; assay: Cytotoxicity against human SK-MEL-28 cells assessed as cell growth at 10 uM; assay type: functional; details: read-out: Activity
[3] = system: T47D; assay: Cytotoxicity against human T47D cells assessed as cell growth at 10 uM; assay type: functional; details: read-out: Activity
[4] = system: SW-620; assay: Cytotoxicity against human SW620 cells assessed as cell growth at 10 uM; assay type: functional; details: read-out: Activity
[5] = system: SF-539; assay: Cytotoxicity against human SF539 cells assessed as cell growth at 10 uM; assay type: functional; details: read-out: Activity
[6] = system: BT-549; assay: Cytotoxicity against human BT549 cells assessed as cell growth at 10 uM; assay type: functional; details: read-out: Activity
[7] = system: M14; assay: Cytotoxicity against human M14 cells assessed as cell growth at 10 uM; assay type: functional; details: read-out: Activity
[8] = system: SR; assay: Cytotoxicity against human SR cells assessed as cell growth at 10 uM; assay type: functional; details: read-out: Activity
[9] = system: NCI-H322M; assay: Cytotoxicity against human NCI-H322M cells assessed as cell growth at 10 uM; assay type: functional; details: read-out: Activity
[10] = system: MDA-MB-468; assay: Cytotoxicity against human MDA-MB-468 cells assessed as cell growth at 10 uM; assay type: functional; details: read-out: Activity
[11] = system: RPMI-8226; assay: Cytotoxicity against human RPMI8226 cells assessed as cell growth at 10 uM; assay type: functional; details: read-out: Activity
[12] = system: K562; assay: Cytotoxicity against human K562 cells assessed as cell growth inhibition after 72 hrs by MTS assay; assay type: functional, cell-based; details: K562, 72 h
[13] = system: OVCAR-3; assay: Cytotoxicity against human OVCAR3 cells assessed as cell growth at 10 uM; assay type: functional; details: read-out: Activity
[14] = system: KM12; assay: Cytotoxicity against human KM12 cells assessed as cell growth at 10 uM; assay type: functional; details: read-out: Activity
[15] = system: NCI-H460; assay: Cytotoxicity against human NCI-H460 cells assessed as cell growth at 10 uM; assay type: functional; details: read-out: Activity
[16] = system: OVCAR-5; assay: Cytotoxicity against human OVCAR5 cells assessed as cell growth at 10 uM; assay type: functional; details: read-out: Activity
[17] = system: MOLT-4; assay: Cytotoxicity against human MOLT4 cells assessed as cell growth at 10 uM; assay type: functional; details: read-out: Activity
[18] = system: DU-145; assay: Cytotoxicity against human DU145 cells assessed as cell growth at 10 uM; assay type: functional; details: read-out: Activity
[19] = system: MDA-MB-231; assay: Cytotoxicity against human MDA-MB-231/ATCC cells assessed as cell growth at 10 uM; assay type: functional; details: read-out: Activity
[20] = system: K562; assay: Relative resistance, ratio of IC50 for etoposide-resistant human K/VP.5 cells to IC50 for human K562 cells; assay type: functional
[21] = system: UACC-62; assay: Cytotoxicity against human UACC62 cells assessed as cell growth at 10 uM; assay type: functional; details: read-out: Activity
[22] = system: CCRF-CEM; assay: Cytotoxicity against human CCRF-CEM cells assessed as cell growth at 10 uM; assay type: functional; details: read-out: Activity
[23] = system: SF-268; assay: Cytotoxicity against human SF268 cells assessed as cell growth at 10 uM; assay type: functional; details: read-out: Activity
[24] = system: ACHN; assay: Cytotoxicity against human ACHN cells assessed as cell growth at 10 uM; assay type: functional; details: read-out: Activity
[25] = system: HT-29; assay: Cytotoxicity against human HT-29 cells assessed as cell growth at 10 uM; assay type: functional; details: read-out: Activity
[26] = system: HL-60(TB); assay: Cytotoxicity against human HL-60(TB) cells assessed as cell growth at 10 uM; assay type: functional; details: read-out: Activity
[27] = Cytotoxicity against human Hs578T cells assessed as cell growth at 10 uM; assay type: functional; details: Hs-578T, read-out: Activity
[28] = system: SK-MEL-5; assay: Cytotoxicity against human SK-MEL-5 cells assessed as cell growth at 10 uM; assay type: functional; details: read-out: Activity
[29] = system: A498; assay: Cytotoxicity against human A498 cells assessed as cell growth at 10 uM; assay type: functional; details: read-out: Activity
[30] = system: SNB-75; assay: Cytotoxicity against human SNB75 cells assessed as cell growth at 10 uM; assay type: functional; details: read-out: Activity
[31] = system: TK-10; assay: Cytotoxicity against human TK10 cells assessed as cell growth at 10 uM; assay type: functional; details: read-out: Activity
[32] = biological target: DNA topoisomerase 2-alpha (Homo sapiens) (UniProt P11388); assay: Inhibition of full-length human recombinant topoisomerase 2-alpha-mediated decatenation activity of kDNA by ethidium bromide based gel-assay
[33] = system: 786-0; assay: Cytotoxicity against human 786-0 cells assessed as cell growth at 10 uM; assay type: functional; details: read-out: Activity
[34] = system: A549; assay: Cytotoxicity against human A549/ATCC cells assessed as cell growth at 10 uM; assay type: functional; details: read-out: Activity
[35] = system: NCI-H226; assay: Cytotoxicity against human NCI-H226 cells assessed as cell growth at 10 uM; assay type: functional; details: read-out: Activity
[36] = system: OVCAR-4; assay: Cytotoxicity against human OVCAR4 cells assessed as cell growth at 10 uM; assay type: functional; details: read-out: Activity
[37] = system: SK-OV-3; assay: Cytotoxicity against human SKOV3 cells assessed as cell growth at 10 uM; assay type: functional; details: read-out: Activity
[38] = system: MCF7; assay: Cytotoxicity against human MCF7 cells assessed as cell growth at 10 uM; assay type: functional; details: read-out: Activity
[39] = system: SNB-19; assay: Cytotoxicity against human SNB19 cells assessed as cell growth at 10 uM; assay type: functional; details: read-out: Activity
[40] = system: HCT-15; assay: Cytotoxicity against human HCT15 cells assessed as cell growth at 10 uM; assay type: functional; details: read-out: Activity
[41] = system: HCT-116; assay: Cytotoxicity against human HCT116 cells assessed as cell growth at 10 uM; assay type: functional; details: read-out: Activity
[42] = system: SN12C; assay: Cytotoxicity against human SN12C cells assessed as cell growth at 10 uM; assay type: functional; details: read-out: Activity
[43] = system: RXF 393; assay: Cytotoxicity against human RXF393 cells assessed as cell growth at 10 uM; assay type: functional; details: read-out: Activity
[44] = system: IGROV-1; assay: Cytotoxicity against human IGROV1 cells assessed as cell growth at 10 uM; assay type: functional; details: read-out: Activity
[45] = system: PC-3; assay: Cytotoxicity against human PC3 cells assessed as cell growth at 10 uM; assay type: functional; details: read-out: Activity
[46] = system: MDA-MB-435; assay: Cytotoxicity against human MDA-MB-435 cells assessed as cell growth at 10 uM; assay type: functional; details: read-out: Activity
[47] = system: HCC 2998; assay: Cytotoxicity against human HCC2998 cells assessed as cell growth at 10 uM; assay type: functional; details: read-out: Activity
[48] = system: K562; assay: Cytotoxicity against human K562 cells assessed as cell growth at 10 uM; assay type: functional; details: read-out: Activity
[49] = Cytotoxicity against human NCI-ADR-RES cells assessed as cell growth at 10 uM; assay type: functional; details: read-out: Activity
[50] = system: Malme-3M; assay: Cytotoxicity against human MALME-3M cells assessed as cell growth at 10 uM; assay type: functional; details: read-out: Activity
[51] = system: SF-295; assay: Cytotoxicity against human SF295 cells assessed as cell growth at 10 uM; assay type: functional; details: read-out: Activity
[52] = system: UACC-257; assay: Cytotoxicity against human UACC257 cells assessed as cell growth at 10 uM; assay type: functional; details: read-out: Activity
[53] = system: CAKI-1; assay: Cytotoxicity against human Caki1 cells assessed as cell growth at 10 uM; assay type: functional; details: read-out: Activity
[54] = system: UO-31; assay: Cytotoxicity against human UO31 cells assessed as cell growth at 10 uM; assay type: functional; details: read-out: Activity
[55] = system: COLO 205; assay: Cytotoxicity against human COLO205 cells assessed as cell growth at 10 uM; assay type: functional; details: read-out: Activity
[56] = system: OVCAR-8; assay: Cytotoxicity against human OVCAR8 cells assessed as cell growth at 10 uM; assay type: functional; details: read-out: Activity
[57] = system: SK-MEL-2; assay: Cytotoxicity against human SK-MEL-2 cells assessed as cell growth at 10 uM; assay type: functional; details: read-out: Activity
[58] = system: NCI-H23; assay: Cytotoxicity against human NCI-H23 cells assessed as cell growth at 10 uM; assay type: functional; details: read-out: Activity
[59] = system: U-251; assay: Cytotoxicity against human U251 cells assessed as cell growth at 10 uM; assay type: functional; details: read-out: Activity
[60] = system: HOP-92; assay: Cytotoxicity against human HOP92 cells assessed as cell growth at 10 uM; assay type: functional; details: read-out: Activity
[61] = Cytotoxicity against etoposide-resistant human K/VP.5 cells assessed as cell growth inhibition after 72 hrs by MTS assay; assay type: functional, cell-based; details: K/VP.5, 72 h
Summary of the method: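 K/VP.5 cells are a K562-derived subline, 26-fold etoposide-resistant, with decreased topoisomerase IIα mRNA and protein. Cells were grown in suspension in αMEM with 10% fetal calf serum. Drugs were given from DMSO stocks, with final DMSO typically 0.4% or less. Read-out was MTS absorbance after 72 h. Typically nine concentrations were run in duplicate on two days. IC50 came from a four-parameter logistic fit.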

[62] = system: HOP-62; assay: Cytotoxicity against human HOP62 cells assessed as cell growth at 10 uM; assay type: functional; details: read-out: Activity

## COc1cc([C@@H]2c3cc4c(cc3[C@@H](NC(=O)CN3CCN(CCCN5CCN(CC(=O)N[C@@H]6c7cc8c(cc7[C@@H](c7cc(OC)c(O)c(OC)c7)[C@H]7C(=O)OC[C@@H]76)OCO8)CC5)CC3)[C@H]3COC(=O)[C@H]23)OCO4)cc(OC)c1O
[1]
  Effect on topoisomerase 2-alpha DNA cleavage (qualitative): Dose-dependent effect
[2]
  growth at 10 µM: 85.9%
[3]
  growth at 10 µM: 56.9%
[4]
  growth at 10 µM: 54.9%
[5]
  growth at 10 µM: 77.8%
[6]
  growth at 10 µM: 69.6%
[7]
  growth at 10 µM: 95.4%
[8]
  growth at 10 µM: 15.2%
[9]
  growth at 10 µM: 104%
[10]
  growth at 10 µM: 93.8%
[11]
  growth at 10 µM: 63.4%
[12]
  IC50: 0.525 µM
[13]
  growth at 10 µM: 98.2%
[14]
  growth at 10 µM: 87.9%
[15]
  growth at 10 µM: 24.3%
[16]
  growth at 10 µM: 102%
[17]
  growth at 10 µM: 10.9%
[18]
  growth at 10 µM: 83.5%
[19]
  growth at 10 µM: 93.9%
[20]
  Ratio IC50: 14.2
[21]
  growth at 10 µM: 56.4%
[22]
  growth at 10 µM: 12.8%
[23]
  growth at 10 µM: 69.6%
[24]
  growth at 10 µM: 92.5%
[25]
  growth at 10 µM: 89.5%
[26]
  growth at 10 µM: 26.7%
[27]
  growth at 10 µM: 95.2%
[28]
  growth at 10 µM: 77.6%
[29]
  growth at 10 µM: 65%
[30]
  growth at 10 µM: 66.8%
[31]
  growth at 10 µM: 88.7%
[32]
  inhibition: Active
[33]
  growth at 10 µM: 95.9%
[34]
  growth at 10 µM: 47%
[35]
  growth at 10 µM: 86%
[36]
  growth at 10 µM: 95.6%
[37]
  growth at 10 µM: 96.7%
[38]
  growth at 10 µM: 26%
[39]
  growth at 10 µM: 59.3%
[40]
  growth at 10 µM: 98.6%
[41]
  growth at 10 µM: 64.6%
[42]
  growth at 10 µM: 57.8%
[43]
  growth at 10 µM: 90.2%
[44]
  growth at 10 µM: 71.8%
[45]
  growth at 10 µM: 79.8%
[46]
  growth at 10 µM: 88.6%
[47]
  growth at 10 µM: 97.8%
[48]
  growth at 10 µM: 61.9%
[49]
  growth at 10 µM: 103%
[50]
  growth at 10 µM: 68.1%
[51]
  growth at 10 µM: 94.5%
[52]
  growth at 10 µM: 79.7%
[53]
  growth at 10 µM: 97%
[54]
  growth at 10 µM: 93.1%
[55]
  growth at 10 µM: 53.9%
[56]
  growth at 10 µM: 95.5%
[57]
  growth at 10 µM: 101%
[58]
  growth at 10 µM: 84.2%
[59]
  growth at 10 µM: 45.1%
[60]
  growth at 10 µM: 65.7%
[61]
  IC50: 7.5 µM
[62]
  growth at 10 µM: 75.9%
